{"source": "ChEMBL document CHEMBL4732112", "about": "“Synthesis and in vitro evaluation of novel spiroketopyrazoles as acetyl-CoA carboxylase inhibitors and potential antitumor agents” (Eur J Med Chem, 2021)", "key": {"HepG2 [1]": {"test_system": "HepG2", "assay": "Antiproliferative activity against human HepG2 cells assessed as combination index at 0.0875 uM measured after 72 hrs in presence of 0.175 uM doxorubicin by MTT assay", "type": "functional"}, "HepG2 [2]": {"test_system": "HepG2", "assay": "Induction of apoptosis in human HepG2 cells assessed as increase in late apoptotic cells measured after 48 hrs by Annexin V-FITC/propidium iodide staining based flow cytometry", "type": "functional, cell-based", "settings": "dose 1-10 µM", "method_in_brief": "(§1)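 HepG2 cells incubated with the stated concentrations for 48 h, harvested, and stained with Annexin V-FITC and propidium iodide protected from light. Viable, early apoptotic, late apoptotic and necrotic fractions quantified by flow cytometry. Mean ± SD, n=3.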"}, "HepG2 [3]": {"test_system": "HepG2", "assay": "Induction of apoptosis in human HepG2 cells assessed as viable cells at 5 uM measured after 48 hrs by Annexin V-FITC/propidium iodide staining based flow cytometry (reference value: 95.6%)", "type": "functional", "settings": "read-out: Activity"}, "Acetyl-CoA carboxylase 1": {"target": "Acetyl-CoA carboxylase 1 (Homo sapiens, UniProt Q13085)", "assay": "Inhibition of recombinant human C-terminal His-tagged ACC1 (1 to 2383 residues) expressed in baculovirus infected Sf9 insect cells at 0.1 uM preincubated for 15 mins followed by substrate addition and measured after 60 mins by ADP-glo luminescence assay relative to control"}, "HepG2 [4]": {"test_system": "HepG2", "assay": "Cell cycle arrest in human HepG2 cells assessed as reduction in cyclin D1 expression measured after 48 hrs by Western blot analysis", "type": "functional, cell-based", "settings": "dose 1-10 µM", "method_in_brief": "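HepG2 cells treated for 48 h and lysed. Lysates cleared at 12000 rpm for 15 min and protein measured by BCA. Run on SDS-PAGE, transferred to PVDF, blocked in 5% BSA, primary antibody at 4 °C overnight, then DyLight 800 secondary. Infrared imaging and densitometry against β-actin. Mean ± SD, n=3.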"}, "HepG2 [5]": {"test_system": "HepG2", "assay": "Cell cycle arrest in human HepG2 cells assessed as accumulation at G0/G1 phase measured after 48 hrs by propidium iodide staining based flow cytometry", "type": "functional", "settings": "dose 1-10 µM"}, "HepG2 [6]": {"test_system": "HepG2", "assay": "Antiproliferative activity against human HepG2 cells assessed as combination index at 1.4 uM measured after 72 hrs in presence of 2.8 uM doxorubicin by MTT assay", "type": "functional"}, "HepG2 [7]": {"test_system": "HepG2", "assay": "Antiproliferative activity against human HepG2 cells assessed as cell viability at 0.5 uM measured after 5 days in presence of 25 uM palmitate by MTT assay relative to control", "type": "functional", "settings": "HepG2, 120 h, time 5 day, read-out: Activity", "method_in_brief": "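HepG2 treated with 0.5 μM plus 0, 10 or 25 μM palmitate for 1, 3 and 5 days. Palmitate was complexed with 5% fatty-acid-free BSA from a 5 mM solution, then diluted in serum-free DMEM to final concentration. Viability (% control) by MTT. Mean ± SD, n=3.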"}, "HepG2 [8]": {"test_system": "HepG2", "assay": "Induction of apoptosis in human HepG2 cells assessed as necrotic cells at 10 uM measured after 48 hrs by Annexin V-FITC/propidium iodide staining based flow cytometry (reference value: 0.22%)", "type": "functional", "method_in_brief": "as §1"}, "MDA-MB-231": {"test_system": "MDA-MB-231", "assay": "Antiproliferative activity against human MDA-MB-231 cells assessed as cell growth inhibition after 72 hrs by MTT assay", "type": "functional, cell-based", "settings": "MDA-MB-231, 72 h", "method_in_brief": "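HepG2, A549 or MDA-MB-231 cells grown in DMEM with 10% FBS and penicillin/streptomycin at 37 °C, 5% CO2. Seeded at 3×10^3 per well, left 24 h, then exposed to a range of concentrations for 72 h. MTT added for 4 h, formazan dissolved in DMSO, absorbance read at 550 nm. Mean ± SD, n=3.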"}, "HepG2 [9]": {"test_system": "HepG2", "assay": "Induction of apoptosis in human HepG2 cells assessed as early apoptotic cells at 5 uM measured after 48 hrs by Annexin V-FITC/propidium iodide staining based flow cytometry (reference value: 4.03%)", "type": "functional", "method_in_brief": "as §1"}}, "data": [{"smiles": "CC(C)(C)n1cc2c(n1)C(=O)CC1(CCN(C(=O)c3cc(-c4ccncc4)nc4ccccc34)CC1)O2", "values": [{"measurement": "CI", "setting": "HepG2 [1]", "value": 0.713}, {"measurement": "Activity", "setting": "HepG2 [2]", "value": "Dose-dependent effect"}, {"measurement": "viability at 5 µM", "setting": "HepG2 [3]", "value": 44.8, "unit": "%"}, {"measurement": "inhibition", "setting": "Acetyl-CoA carboxylase 1", "value": 86.2, "unit": "%"}, {"measurement": "Activity", "setting": "HepG2 [4]", "value": "Dose-dependent effect"}, {"measurement": "Activity", "setting": "HepG2 [5]", "value": "Dose-dependent effect"}, {"measurement": "CI", "setting": "HepG2 [6]", "value": 0.366}, {"measurement": "viability at 0.5 µM", "setting": "HepG2 [7]", "value": 87.1, "unit": "%"}, {"measurement": "Activity", "setting": "HepG2 [8]", "value": 0.64, "unit": "%"}, {"measurement": "IC50", "setting": "MDA-MB-231", "value": 1.65, "unit": "µM"}, {"measurement": "Activity", "setting": "HepG2 [9]", "value": 18.9, "unit": "%"}]}]}
